Experimental data taken from ChEMBL document CHEMBL1240433, “Design, synthesis, and antitubercular evaluation of novel series of 3-benzofuran-5-aryl-1-pyrazolyl-pyridylmethanone and 3-benzofuran-5-aryl-1-pyrazolylcarbonyl-4-oxo-naphthyridin analogs” (Eur J Med Chem, 2010).
Converted amounts (≈) assume the structure as drawn.

Each compound was assayed on Mycobacterium tuberculosis (assay: Antitubercular activity against multidrug-resistant Mycobacterium tuberculosis H37Rv after 6 weeks).
Format: functional
Summary of the method: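 Lowenstein-Jensen slope assay. DMSO stocks of 250 and 10 µg/mL were each mixed 0.8 mL into 7.2 mL L.J. medium, then inspissated at 75-80 °C for 3 days. A loopful of culture was dispersed with glass beads in sterile water by vortexing for 2 min and streaked onto the slopes. DMSO-only and drug-free media served as controls. Bacterial counts were read after 6 weeks at 37 °C.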

Row | SMILES | MIC [µg/mL]
1 | O=C(O)c1ccccc1C1CC(c2cc3ccccc3o2)=NN1C(=O)c1ccncc1 (stereo not given) | 3.2 (≈ 7.78 µM)
2 | O=C(c1ccncc1)N1N=C(c2cc3ccccc3o2)CC1/C=C/c1ccccc1 (stereo not given) | 7.5 (≈ 19.1 µM)
3 | O=C(c1ccncc1)N1N=C(c2cc3ccccc3o2)CC1c1ccccc1 (stereo not given) | 9.5 (≈ 25.9 µM)
4 | CCn1cc(C(=O)N2N=C(c3cc4ccccc4o3)CC2c2ccco2)c(=O)c2ccc(C)nc21 (stereo not given) | 8.5 (≈ 18.2 µM)
5 | CCn1cc(C(=O)N2N=C(c3cc4ccccc4o3)CC2c2ccc(OC)cc2)c(=O)c2ccc(C)nc21 (stereo not given) | 8.5 (≈ 16.8 µM)
6 | CN(C)c1ccc(C2CC(c3cc4ccccc4o3)=NN2C(=O)c2ccncc2)cc1 (stereo not given) | 11.5 (≈ 28 µM)
7 | O=C(c1ccncc1)N1N=C(c2cc3ccccc3o2)CC1c1ccc(O)cc1 (stereo not given) | 6.2 (≈ 16.2 µM)
8 | CCn1cc(C(=O)N2N=C(c3cc4ccccc4o3)CC2/C=C/c2ccccc2)c(=O)c2ccc(C)nc21 (stereo not given) | 7.4 (≈ 14.7 µM)
9 | O=C(c1ccncc1)N1N=C(c2cc3ccccc3o2)CC1c1ccc(Cl)cc1 (stereo not given) | 10.6 (≈ 26.4 µM)
10 | CCn1cc(C(=O)N2N=C(c3cc4ccccc4o3)CC2c2ccc(OC)cc2O)c(=O)c2ccc(C)nc21 (stereo not given) | 5.4 (≈ 10.3 µM)
11 | O=C(c1ccncc1)N1N=C(c2cc3ccccc3o2)CC1c1cccc([N+](=O)[O-])c1 (stereo not given) | 6.9 (≈ 16.7 µM)
12 | CCn1cc(C(=O)N2N=C(c3cc4ccccc4o3)CC2c2ccccc2)c(=O)c2ccc(C)nc21 (stereo not given) | 10.8 (≈ 22.7 µM)
13 | CCn1cc(C(=O)N2N=C(c3cc4ccccc4o3)CC2c2ccc(Cl)cc2)c(=O)c2ccc(C)nc21 (stereo not given) | 6.3 (≈ 12.3 µM)
14 | O=C(c1ccncc1)N1N=C(c2cc3ccccc3o2)CC1c1ccccc1O (stereo not given) | 6.2 (≈ 16.2 µM)
15 | COc1ccc(C2CC(c3cc4ccccc4o3)=NN2C(=O)c2ccncc2)cc1 (stereo not given) | 5.5 (≈ 13.8 µM)
16 | COc1ccccc1C1CC(c2cc3ccccc3o2)=NN1C(=O)c1ccncc1 (stereo not given) | 5.7 (≈ 14.3 µM)
17 | CCn1cc(C(=O)N2N=C(c3cc4ccccc4o3)CC2c2ccccc2[N+](=O)[O-])c(=O)c2ccc(C)nc21 (stereo not given) | 3.6 (≈ 6.9 µM)
18 | CCn1cc(C(=O)N2N=C(c3cc4ccccc4o3)CC2c2ccccc2Cl)c(=O)c2ccc(C)nc21 (stereo not given) | 8.4 (≈ 16.4 µM)
19 | O=C(c1ccncc1)N1N=C(c2cc3ccccc3o2)CC1c1ccccc1Cl (stereo not given) | 9.5 (≈ 23.6 µM)
20 | CCn1cc(C(=O)N2N=C(c3cc4ccccc4o3)CC2c2ccccc2OC)c(=O)c2ccc(C)nc21 (stereo not given) | 8.5 (≈ 16.8 µM)
21 | O=C(c1ccncc1)N1N=C(c2cc3ccccc3o2)CC1c1ccco1 (stereo not given) | 10.4 (≈ 29.1 µM)
22 | CCn1cc(C(=O)N2N=C(c3cc4ccccc4o3)CC2c2ccccc2C(=O)O)c(=O)c2ccc(C)nc21 (stereo not given) | 7.8 (≈ 15 µM)
23 | CO[C@H]1/C=C/O[C@@]2(C)Oc3c(C)c(O)c4c(O)c(c(/C=N/N5CCN(C)CC5)c(O)c4c3C2=O)NC(=O)/C(C)=C\C=C\[C@H](C)[C@H](O)[C@@H](C)[C@@H](O)[C@@H](C)[C@H](OC(C)=O)[C@@H]1C [RIFAMPIN] | 4.2 (≈ 5.1 µM)
24 | CCn1cc(C(=O)N2N=C(c3cc4ccccc4o3)CC2c2cccc([N+](=O)[O-])c2)c(=O)c2ccc(C)nc21 (stereo not given) | 3.7 (≈ 7.09 µM)
25 | CCn1cc(C(=O)N2N=C(c3cc4ccccc4o3)CC2c2ccccc2O)c(=O)c2ccc(C)nc21 (stereo not given) | 6.4 (≈ 13 µM)
26 | O=C(c1ccncc1)N1N=C(c2cc3ccccc3o2)CC1c1ccccc1[N+](=O)[O-] (stereo not given) | 7.5 (≈ 18.2 µM)
27 | NNC(=O)c1ccncc1 [ISONIAZID] | 8.5 (≈ 62 µM)
28 | CCn1cc(C(=O)N2N=C(c3cc4ccccc4o3)CC2c2ccc(O)cc2)c(=O)c2ccc(C)nc21 (stereo not given) | 3.8 (≈ 7.72 µM)
29 | COc1ccc(C2CC(c3cc4ccccc4o3)=NN2C(=O)c2ccncc2)c(O)c1 (stereo not given) | 4.5 (≈ 10.9 µM)
30 | CCn1cc(C(=O)N2N=C(c3cc4ccccc4o3)CC2c2ccc(N(C)C)cc2)c(=O)c2ccc(C)nc21 (stereo not given) | 10.6 (≈ 20.4 µM)
